Data: ChEMBL document CHEMBL4014315 (J Med Chem, 2017)

Tests used:
[1] = Therapeutic index, ratio of GI50 for ABCG2 over-expressing MDCK2 cells to IC50 for recombinant human GFP-fused ABCG2 expressed in MDCK2 cells; type: cell-based
[2] = Cytotoxicity against MDCK2 cells assessed as cell growth inhibition after 72 hrs by MTT assay; type: cell-based, Canis lupus familiaris, MDCK-II; details: dog
[3] = target: T1, ABCG2 (Homo sapiens, UniProt Q9UNQ0); assay: Inhibition of recombinant human GFP-fused ABCG2 expressed in MDCK2 cells assessed as reduction in Hoechst 33342 efflux at […] preincubated for 30 mins followed by Hoechst 33342 addition measured immediately at 60 sec time interval for 120 mins by fluorescence assay relative to Ko143; type: cell-based; details: MDCK2 cells expressing recombinant GFP-fused human ABCG2, probe Hoechst 33342, read-out: Imax
T1 sequence (Q9UNQ0 whole entry): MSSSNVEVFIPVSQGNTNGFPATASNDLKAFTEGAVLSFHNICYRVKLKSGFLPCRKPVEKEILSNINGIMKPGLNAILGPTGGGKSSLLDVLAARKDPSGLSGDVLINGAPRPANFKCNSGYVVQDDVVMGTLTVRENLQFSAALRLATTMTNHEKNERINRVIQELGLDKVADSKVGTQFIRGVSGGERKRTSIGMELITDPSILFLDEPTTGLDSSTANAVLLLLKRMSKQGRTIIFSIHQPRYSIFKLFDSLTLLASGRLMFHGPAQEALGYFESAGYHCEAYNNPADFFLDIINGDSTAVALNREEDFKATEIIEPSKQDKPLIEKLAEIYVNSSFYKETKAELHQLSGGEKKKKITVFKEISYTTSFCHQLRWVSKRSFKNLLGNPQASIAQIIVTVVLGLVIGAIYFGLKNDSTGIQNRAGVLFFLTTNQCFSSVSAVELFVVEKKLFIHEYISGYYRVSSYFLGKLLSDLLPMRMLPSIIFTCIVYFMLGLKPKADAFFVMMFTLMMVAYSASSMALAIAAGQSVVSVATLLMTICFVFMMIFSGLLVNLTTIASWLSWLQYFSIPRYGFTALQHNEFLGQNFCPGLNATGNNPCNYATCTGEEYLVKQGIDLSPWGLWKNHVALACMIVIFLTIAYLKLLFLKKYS

[4] = target: T2, Broad substrate specificity ATP-binding cassette transporter ABCG2 (Homo sapiens, UniProt Q9UNQ0); assay: Inhibition of recombinant human GFP-fused ABCG2 expressed in MDCK2 cells assessed as reduction in Hoechst 33342 efflux preincubated for 30 mins followed by Hoechst 33342 addition measured immediately at 60 sec time interval for 120 mins by fluorescence assay; type: cell-based
T2 sequence (Q9UNQ0 whole entry): T1 sequence (Q9UNQ0 whole entry)
Method in brief: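 Hoechst 33342 accumulation assay: the dye is an ABCG2 substrate whose fluorescence rises when bound to DNA or embedded in membrane. Intracellular accumulation serves as the read-out of transporter inhibition.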

[5] = Cytotoxicity against ABCG2 over-expressing MDCK2 cells assessed as cell growth inhibition after 72 hrs by MTT assay; type: ADME, cell-based, Canis lupus familiaris, MDCK-II; details: dog
[6] = target: T2, Broad substrate specificity ATP-binding cassette transporter ABCG2; assay: Activation of ABCG2 (unknown origin) ATPase activity expressed in baculovirus infected high five cell membranes by ascorbic acid/ammonia molybdate reaction-based colorimetric analysis
Method in brief: (§1)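 Colorimetric ATPase assay of ABCG2 membranes; activity expressed relative to control. Where data were biphasic, a combined increasing plus decreasing logistic equation with the Hill coefficient fixed at one was fitted, giving an activating and an inactivating K.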

[7] = target: T1, ABCG2; assay: Activation of ABCG2 (unknown origin) ATPase activity expressed in baculovirus infected high five cell membranes assessed as protein Vmax by ascorbic acid/ammonia molybdate reaction-based colorimetric analysis relative to basal control; details: read-out: Vmax; method in brief: as §1
[8] = target: ATP-dependent translocase ABCB1 (Homo sapiens, UniProt P08183); assay: Inhibition of ABCB1 in human A2780adr cells assessed as reduction in calcein AM levels preincubated for 30 mins followed by calcein AM addition measured immediately at 60 sec time interval for 60 mins by fluorescence assay; type: cell-based
Method in brief: (§2)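 Calcein AM assay in A2780adr cells (ABCB1 overexpressing) and H69AR cells (ABCC1 overexpressing). Compounds were screened at 10 µM, with inhibition relative to cyclosporine A as the total-inhibition control.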

[9] = target: ABCB1 (Homo sapiens, UniProt P08183); assay: Inhibition of ABCB1 in human A2780adr cells assessed as reduction in calcein AM levels at 10 uM preincubated for 30 mins followed by calcein AM addition measured immediately at 60 sec time interval for 60 mins by fluorescence assay relative to Cyclosporine A; type: cell-based; details: probe calcein AM; method in brief: as §2
[10] = system: MDCK-II; assay: Cytotoxicity against ABCG2 over-expressing MDCK2 cells assessed as effect on cell proliferation at low concentration after 72 hrs in absence of DMSO and presence of 1% methanol by MTT assay; type: ADME, cell-based, Canis lupus familiaris; details: dog
Method in brief: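 Modified MTT viability assay in ABCG2-overexpressing MDCK II cells, run without DMSO and with a constant 1% methanol.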

Sequence of ATP-dependent translocase ABCB1 (P08183 whole entry): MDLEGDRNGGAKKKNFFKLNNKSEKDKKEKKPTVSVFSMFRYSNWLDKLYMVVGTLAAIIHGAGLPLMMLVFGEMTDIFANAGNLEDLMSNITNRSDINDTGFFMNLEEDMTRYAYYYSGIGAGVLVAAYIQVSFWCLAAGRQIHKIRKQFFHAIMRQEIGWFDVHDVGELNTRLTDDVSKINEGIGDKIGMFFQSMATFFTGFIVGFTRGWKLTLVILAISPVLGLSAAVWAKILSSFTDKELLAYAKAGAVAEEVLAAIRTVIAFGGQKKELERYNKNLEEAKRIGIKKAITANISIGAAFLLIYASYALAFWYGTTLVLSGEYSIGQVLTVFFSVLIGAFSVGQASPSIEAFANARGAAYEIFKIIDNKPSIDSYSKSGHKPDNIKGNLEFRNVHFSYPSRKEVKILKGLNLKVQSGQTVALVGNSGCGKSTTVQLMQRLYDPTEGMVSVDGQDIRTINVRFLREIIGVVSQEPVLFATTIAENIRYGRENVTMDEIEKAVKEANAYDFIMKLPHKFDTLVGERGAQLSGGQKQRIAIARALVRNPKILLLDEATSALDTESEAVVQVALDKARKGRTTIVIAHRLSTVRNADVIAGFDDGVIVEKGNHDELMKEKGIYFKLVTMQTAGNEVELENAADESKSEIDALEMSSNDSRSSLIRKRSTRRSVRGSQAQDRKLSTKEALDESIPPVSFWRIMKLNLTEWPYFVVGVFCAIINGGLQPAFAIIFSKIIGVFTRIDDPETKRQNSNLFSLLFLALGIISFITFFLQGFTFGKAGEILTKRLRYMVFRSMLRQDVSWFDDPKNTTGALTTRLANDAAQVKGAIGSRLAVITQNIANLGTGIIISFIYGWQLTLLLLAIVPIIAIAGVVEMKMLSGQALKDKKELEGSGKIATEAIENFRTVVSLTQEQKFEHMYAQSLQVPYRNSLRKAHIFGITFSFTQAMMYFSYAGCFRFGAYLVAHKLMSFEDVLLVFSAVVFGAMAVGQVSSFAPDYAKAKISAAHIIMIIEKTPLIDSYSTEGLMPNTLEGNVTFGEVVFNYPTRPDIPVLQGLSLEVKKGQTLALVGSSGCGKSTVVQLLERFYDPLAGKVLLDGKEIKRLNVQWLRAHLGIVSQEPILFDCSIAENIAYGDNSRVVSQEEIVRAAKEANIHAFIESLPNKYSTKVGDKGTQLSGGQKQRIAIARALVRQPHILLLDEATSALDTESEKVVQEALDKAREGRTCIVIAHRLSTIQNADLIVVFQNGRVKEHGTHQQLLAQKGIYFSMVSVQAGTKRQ
Sequence of ABCB1 (P08183 whole entry): as above

Structure (SMILES)	Emax at 2 h [3]	IC50 [4]	EC50 ([6]; read-out: EC50)	Emax [7]	IC50 [8]	inhibition at 1 h, 10 µM [9]	EC50 [6]	TI [1]	GI50 at 72 h [2]	GI50 at 72 h [5]	Activity [10]
CN(C)c1cccc(Nc2nc(-c3cccnc3)nc3ccccc23)c1	80 to 110%	1.2 µM						8.33	14.1 µM	10 µM	
Oc1ccc(Nc2nc(-c3ccccc3)nc3ccccc23)cc1	80 to 110%	0.211 µM						69.2	22.6 µM	14.6 µM	
COC(=O)c1cccc(Nc2nc(-c3ccncc3)nc3ccccc23)c1	80 to 110%	0.405 µM			6.37 µM	> 25%					
Cc1cc(Nc2ccccc2)nc(-c2ccccc2)n1	80 to 110%	0.648 µM		100%			Not Active	165	136 µM	107 µM	
N#Cc1ccc(Nc2nc(-c3cccnc3)nc3ccccc23)cc1	80 to 110%	0.166 µM	0.004 µM	137%				241	104 µM	79.4 µM	
COc1ccc(Nc2nc(-c3ccncc3)nc3ccccc23)cc1C(F)(F)F	80 to 110%	0.146 µM			2.78 µM	> 25%		19.7	2.46 µM	2.88 µM	
CC(C)(C)OC(=O)c1cccc(Nc2nc(-c3ccncc3)nc3ccccc23)c1	80 to 110%	0.299 µM	1.54 µM	40%	0.334 µM	> 25%					
Fc1cccc(Nc2nc(-c3cccnc3)nc3ccccc23)c1	80 to 110%	0.156 µM	0.058 µM	140%				300	100 µM	46.8 µM	
O=S(=O)(F)c1cccc(Nc2nc(-c3ccncc3)nc3ccccc23)c1	80 to 110%	1.38 µM									
COc1cccc(Nc2nc(-c3ccccn3)nc3ccccc23)c1	80 to 110%	1.63 µM			12.7 µM	> 25%					
O=[N+]([O-])c1cccc(Nc2nc(-c3cccnc3)nc3ccccc23)c1	80 to 110%	0.105 µM	0.021 µM	154%				615	64.6 µM	70.8 µM	
N#Cc1cccc(Nc2nc(-c3ccccn3)nc3ccccc23)c1	80 to 110%	0.507 µM	1.53 µM	115%							
Oc1cccc(Nc2nc(-c3ccncc3)nc3ccccc23)c1	80 to 110%	1.07 µM						8.62	12.4 µM	9.22 µM	
Cc1cc(Nc2ccc(C#N)cc2)nc(-c2ccccc2)n1	80 to 110%	0.128 µM	2.46 µM	140%				139	28.4 µM	17.8 µM	
O=C(O)c1ccc(Nc2nc(-c3ccncc3)nc3ccccc23)cc1	80 to 110%	9.64 µM			3.67 µM	> 25%					
OCc1cccc(Nc2nc(-c3ccncc3)nc3ccccc23)c1	80 to 110%	0.921 µM									
N#Cc1cccc(Nc2nc(-c3ccccc3)nc3ccccc23)c1			0.015 µM	145%				146	14.2 µM	10.4 µM	
Cc1cc(Nc2cccc(C#N)c2)nc(-c2ccncc2)n1	80 to 110%	0.132 µM	0.022 µM	133%				52.4	9.33 µM	6.92 µM	

More lines, in order of falling IC50 [4], values ahead:

Emax at 2 h [3]	IC50 [4]	EC50 ([6]; read-out: EC50)	Emax [7]	IC50 [8]	inhibition at 1 h, 10 µM [9]	EC50 [6]	Structure (SMILES)	TI [1]	GI50 at 72 h [2]	GI50 at 72 h [5]	Activity [10]
80 to 110%	60 µM						O=C(O)c1cccc(Nc2nc(-c3ccncc3)nc3ccccc23)c1				
80 to 110%	4.26 µM						Oc1ccc(Nc2nc(-c3ccncc3)nc3ccccc23)cc1	12.9	120 µM	55 µM	
80 to 110%	1.06 µM	0.079 µM	152%	6.3 µM	> 25%		COc1ccc(Nc2nc(-c3ccccn3)nc3ccccc23)cc1OC				
80 to 110%	1.02 µM	0.05 µM	137%	4.78 µM	> 25%		COc1cccc(Nc2nc(-c3cccnc3)nc3ccccc23)c1				
80 to 110%	0.882 µM						c1ccc(Nc2nc(-c3ccccc3)nc3ccccc23)cc1	30.1	26 µM	26.6 µM	
80 to 110%	0.874 µM	0.085 µM	146%				COc1ccc(Nc2cc(C)nc(-c3ccncc3)n2)cc1				
80 to 110%	0.81 µM						OCc1cccc(Nc2nc(-c3cccnc3)nc3ccccc23)c1				
80 to 110%	0.753 µM			3.11 µM	> 25%		COc1ccc(Nc2nc(-c3cccnc3)nc3ccccc23)cc1OC				
80 to 110%	0.545 µM	0.01 µM	150%	2.08 µM	> 25%		COc1ccc(Nc2nc(-c3ccncc3)nc3ccccc23)cc1OC				
80 to 110%	0.376 µM	0.676 µM	119%				O=[N+]([O-])c1cccc(Nc2nc(-c3ccccn3)nc3ccccc23)c1				
80 to 110%	0.363 µM	0.131 µM	142%				Fc1cccc(Nc2nc(-c3ccccc3)nc3ccccc23)c1	49.6		18 µM	
80 to 110%	0.362 µM						COC(=O)c1cccc(Nc2nc(-c3cccnc3)nc3ccccc23)c1				
80 to 110%	0.271 µM	0.082 µM	144%				COc1cccc(Nc2cc(C)nc(-c3ccncc3)n2)c1				
80 to 110%	0.245 µM	0.007 µM	151%				O=[N+]([O-])c1cc(Nc2nc(-c3cccnc3)nc3ccccc23)ccc1O				
80 to 110%	0.134 µM	0.016 µM	178%				N#Cc1cccc(Nc2nc(-c3ccncc3)nc3ccccc23)c1	657	112 µM	88.1 µM	Non-Toxic
80 to 110%	0.122 µM	2.08 µM	134%				Cc1cc(Nc2cccc(C#N)c2)nc(-c2ccccc2)n1				
80 to 110%	0.117 µM	0.004 µM	185%				O=[N+]([O-])c1cccc(Nc2nc(-c3ccncc3)nc3ccccc23)c1				
80 to 110%	0.0811 µM	0.02 µM	135%				O=[N+]([O-])c1cc(Nc2nc(-c3ccccc3)nc3ccccc23)ccc1O	647			
80 to 110%	0.0714 µM						N#Cc1ccc(Nc2nc(-c3ccccc3)nc3ccccc23)cc1				
